A selection: hits, their analogues and other compounds. The true share with any hit is near 2.5%.
TRPC4 block: inhibitors of mouse TRPC4 channel. Q9QUQ5. HEK293 TRPC4beta/mu-opioid, DAMGO-evoked Fluo4 calcium flux; stronger effect = lower value. hit rate 0.39% among 300,000. B-score at 10 µM. AID 2247;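 active = B-score over 3 SD under the library average, no early fluorescence shift, positive overall ratio signal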
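test system = HEK293 cells with stable TRPC4beta plus mu-opioid receptor expression | detection = Fluo4 Ca2+ flux fluorescence | read-out = integrated fluorescence ratio relative to baseline, converted to per-well B score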
TRPC4 act: activators of mouse TRPC4 channel | hit rate 0.49% among 310,000 | HEK293 TRPC4beta/mu-opioid, Fluo4 calcium fluorescence; stronger effect = higher value | Q9QUQ5 | B-score at 10 µM;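 active = B-score above 5 SD of library B-scores, and initial fluorescence ratio not above library mean plus 5 SD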;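 note: positive B-score marks a calcium rise read as TRPC4 activation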
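Test system: HEK293 cells stably co-expressing mouse TRPC4beta and mu-opioid receptor | Schedule: Fluo4 dye loading 45 min at room temperature, 110 s recording | Measured by: Kinetic Fluo4 calcium fluorescence, 5 s baseline at 1 Hz | Evaluation: B score of integrated ratio | Controls: Buffer (low) and maximal DAMGO (high)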
TRPC6 activator: activates the mouse TRPC6 cation channel; HEK293-TRPC6 membrane potential dye fluorescence; stronger effect = higher value; B-score at 10 µM; AID 2550; Q61143; hit rate 0.13% among 310,000;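 active = B-score of the integrated fluorescence ratio above library mean plus 3 SD, and starting fluorescence ratio within library mean plus 5 SD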;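 note: higher score means more depolarization so channel activation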
Target sequence (Q61143 whole entry, looked up): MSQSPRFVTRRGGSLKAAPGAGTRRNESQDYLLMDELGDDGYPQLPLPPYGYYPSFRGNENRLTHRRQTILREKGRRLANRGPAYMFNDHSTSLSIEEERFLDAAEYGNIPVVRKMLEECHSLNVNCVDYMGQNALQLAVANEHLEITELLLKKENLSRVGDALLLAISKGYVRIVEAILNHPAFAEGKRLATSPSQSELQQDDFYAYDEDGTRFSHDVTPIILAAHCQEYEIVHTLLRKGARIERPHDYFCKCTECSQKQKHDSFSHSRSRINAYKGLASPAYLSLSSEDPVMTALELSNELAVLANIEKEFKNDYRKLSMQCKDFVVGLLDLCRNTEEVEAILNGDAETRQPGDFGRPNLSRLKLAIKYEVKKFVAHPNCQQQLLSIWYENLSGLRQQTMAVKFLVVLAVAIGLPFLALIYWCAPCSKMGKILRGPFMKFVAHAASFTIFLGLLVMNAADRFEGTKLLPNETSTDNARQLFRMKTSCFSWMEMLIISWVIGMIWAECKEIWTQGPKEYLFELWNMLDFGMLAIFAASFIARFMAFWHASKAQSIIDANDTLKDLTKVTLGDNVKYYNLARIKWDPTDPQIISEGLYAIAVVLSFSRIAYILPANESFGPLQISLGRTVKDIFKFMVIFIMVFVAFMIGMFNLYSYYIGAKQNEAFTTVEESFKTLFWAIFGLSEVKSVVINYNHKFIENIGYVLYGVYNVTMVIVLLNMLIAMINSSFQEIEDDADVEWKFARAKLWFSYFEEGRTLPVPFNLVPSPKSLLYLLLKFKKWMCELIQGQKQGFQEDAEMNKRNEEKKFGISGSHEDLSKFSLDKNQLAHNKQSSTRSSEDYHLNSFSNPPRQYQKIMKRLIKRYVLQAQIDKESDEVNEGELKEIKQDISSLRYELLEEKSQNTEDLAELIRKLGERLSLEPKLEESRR
Platelet DG rel: platelet dense granule release activity | human platelet-rich plasma, SFLLRN dense granule ATP release, luminescence | inhibition, %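 (compounds screened at 7.5 µM in platelet-rich plasma)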 | hit rate 0.22% among 300,000 | AID 1663;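 active = mean replicate score, as percent of positive control, at or above 50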
TRPC4 PAM: allosteric potentiators of mouse TRPC4 channel; B-score at 10 µM; hit rate 0.42% among 310,000; HEK293 TRPC4beta/mu-opioid, DAMGO EC20, Fluo-4 Ca2+ flux; stronger effect = higher value;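 active = B-score of calcium response area above 5 SD of library B-scores, with initial fluorescence ratio within 5 SD of library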
TRPC6 inhibitor: inhibitors of mouse TRPC6 channel; HEK293-TRPC6, membrane potential dye, ACh-evoked depolarization; stronger effect = lower value; B-score at 10 µM; hit rate 1.1% among 310,000;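 active = B-score under library mean minus 3 SD, initial fluorescence not abnormally high, positive integrated signal ratio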;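 note: B-score derived from integrated fluorescence ratio over the kinetic read; more negative B-score means stronger inhibition of depolarization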
TRPC4 spec 2: mouse TRPC4 off-target activity of TRPC6 inhibitors, second screen | shares compounds with TRPC6 inhibitor | HEK293 TRPC4/MOR, membrane potential dye fluorescence; channel activated by saturating DAMGO dose | inhibition, % at 10 µM | hit rate 42% among 920 | AID 2776;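 active = compounds whose fluorescence signal differed from control wells by over 3 SD, either direction, in both duplicate plates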
TRPC4 spec: mouse TRPC4 off-target activity of TRPC6 inhibitors; hit rate 61% among 920; activity change, negative = inhibition, % at 10 µM; HEK293 TRPC4/mu-opioid, membrane potential fluorescence; shares compounds with TRPC6 inhibitor; AID 2777;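 active = rise or fall in signal beyond 3 SD of buffer-only wells in both replicate plates, either sign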;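 note: integrated kinetic ratio of fluorescence range over baseline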
HEK293 MPD ctr 2-1: second counter-screen for TRPC6 inhibitors: parental HEK293 cells. shares compounds with TRPC6 inhibitor. parental HEK293 membrane potential dye fluorescence; maximal acetylcholine challenge after compound addition. signal change vs control, % at 10 µM. hit rate 31% among 920;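 active = membrane potential signal moving either way by over 3 SD of the maximum-effect control, in both duplicate plates, meaning non-specific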
HEK293 MPD ctr-1: checks TRPC6 inhibitor effects in parental HEK293 cells; shares compounds with TRPC6 inhibitor; parental HEK293 membrane potential dye fluorescence; membrane potential signal change, % at 10 µM; hit rate 60% among 920;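 active = membrane potential signal shifting up or down by more than 3 SD of buffer-only wells, on both duplicate plates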
HEK293 MPD ctr-2: counter-screen for TRPC6 modulators: effect in parental HEK293 cells; membrane potential signal change, % at 10 µM; shares compounds with TRPC6 inhibitor; membrane potential dye fluorescence; hit rate 51% among 2,400;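 active = membrane potential signal moves up or down beyond 5 SD from buffer-only wells, on both duplicate plates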
HEK293 MPD ctr 2-2: second counter-screen for TRPC6 modulators: effect in parental HEK293 cells | shares compounds with TRPC6 inhibitor | membrane potential dye fluorescence; after compound, maximal acetylcholine stimulation | inhibition, % at 10 µM | hit rate 14% among 2,400 | AID 488926;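 active = membrane potential signal drops by more than 5 SD from the mean control signal, in both duplicate plates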
TRPC4 ctr mod: mouse TRPC4 off-target activity of TRPC6 modulators; shares compounds with TRPC6 inhibitor; percent change from control (negative = decrease, positive = increase), % at 10 µM; AID 488927; hit rate 69% among 2,400; HEK293 TRPC4/mu-opioid, membrane potential fluorescence;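 active = membrane potential signal moved up or down beyond 5 SD of buffer control wells, in both duplicate plates, actives on both sides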
TRPC4 ctr inh 2: mouse TRPC4 off-target activity of TRPC6 modulators, second screen; shares compounds with TRPC6 inhibitor; HEK293 TRPC4/mu-opioid, membrane potential dye fluorescence; stimulated with maximal-effect DAMGO; inhibition, % at 10 µM; hit rate 55% among 2,400; AID 488928;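 active = drop in membrane potential signal beyond 5 SD of the control wells in both duplicate plates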;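 note: TRPC4 counter screen for TRPC6 hits run under conditions tuned for TRPC6 not TRPC4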
TRPC6 block conf: confirmation of mouse TRPC6 inhibitors; hit rate 43% among 3,300; HEK293-TRPC6, membrane potential dye, ACh-evoked depolarization; AID 488960; inhibition, % at 10 µM; shares compounds with TRPC6 inhibitor;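 active = fluorescence ratio falls more than 5 SD below the full-stimulation control mean, in both duplicate runs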;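 note: integrated fluorescence ratio of peak minus minimum over baseline after agonist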
TRPC6 act conf: confirmation of mouse TRPC6 activators; shares compounds with TRPC6 inhibitor; HEK293-TRPC6 membrane potential dye fluorescence, FDSS; activation, % at 10 µM; hit rate 11% among 2,800; AID 488961;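 active = ratio signal rise beyond 5 SD above unstimulated control wells' mean, seen in both duplicate runs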
Large screens that a line does not name were inactive (follow-up assays come after a bar, where shown).

CC(C)c1cc(C(C)C)c(S(=O)(=O)N2CCNCC2)c(C(C)C)c1	TRPC6 inhibitor -5.77 | HEK293 MPD ctr-2 inactive | HEK293 MPD ctr 2-2 inactive | TRPC4 ctr mod inactive | TRPC4 ctr inh 2 64.5% | TRPC6 block conf 41.5% | TRPC6 act conf inactive
O=C(O)/C=C\C(=O)NNC(=O)c1cc(-c2ccccc2)n[nH]1	none
COc1ccc(/C=C/c2cc(C(F)(F)F)[nH]c(=O)n2)cc1OC	TRPC6 inhibitor -5.9 | HEK293 MPD ctr-2 -180% | HEK293 MPD ctr 2-2 inactive | TRPC4 ctr mod -34% | TRPC4 ctr inh 2 inactive | TRPC6 block conf inactive | TRPC6 act conf inactive
CCOC(=O)c1c(NC(=O)CC)sc2c1CCN(Cc1ccccc1)C2	none
C/C(=N\NC(=S)NC(C)C)c1ccccc1OC(F)F	TRPC6 inhibitor -8.8 | TRPC4 spec 2 inactive | TRPC4 spec inactive | HEK293 MPD ctr 2-1 inactive | HEK293 MPD ctr-1 inactive | TRPC6 block conf inactive | TRPC6 act conf inactive
CNC(=O)NC(=O)COC(=O)/C=C/c1cccc(Br)c1	TRPC6 inhibitor -8.5 | TRPC4 spec 2 inactive | TRPC4 spec inactive | HEK293 MPD ctr 2-1 inactive | HEK293 MPD ctr-1 inactive | TRPC6 block conf inactive | TRPC6 act conf inactive
O=c1cc(C(F)(F)F)[nH]c2ccc(C(F)(F)F)cc12	TRPC6 inhibitor -7 | TRPC4 spec 2 inactive | TRPC4 spec 15% | HEK293 MPD ctr 2-1 inactive | HEK293 MPD ctr-1 11% | TRPC6 block conf 105%
Cc1cc2c(cc1S(=O)(=O)CCC(=O)Nc1cccc(C(F)(F)F)c1)OCC(=O)N2	none
CCC(C(=O)Nc1ccc(C(=O)Nc2ccccc2C(=O)O)cc1)c1ccccc1 (stereo unspecified)	none
CC(=O)NS(=O)(=O)c1ccc(NC(=O)c2cc3c(=O)n4ccccc4nc3s2)cc1	TRPC6 inhibitor -7.9 | TRPC4 spec 2 74% | TRPC4 spec -35% | HEK293 MPD ctr 2-1 30% | HEK293 MPD ctr-1 -653% | TRPC6 block conf inactive | TRPC6 act conf inactive
CCC(=O)NC(=S)Nc1ccc(NC(=O)c2ccc(Br)o2)cc1	none
CCCCn1nnc(NC(=S)NC(=O)c2ccc(OCC)c([N+](=O)[O-])c2)n1	none
N=c1c(C(=O)NC2CCCCC2)cc2c(=O)n3ccccc3nc2n1Cc1ccccc1	TRPC6 inhibitor -8.04 | HEK293 MPD ctr-2 -141.5% | HEK293 MPD ctr 2-2 inactive | TRPC4 ctr mod -36.5% | TRPC4 ctr inh 2 50.5% | TRPC6 block conf 46.5% | TRPC6 act conf inactive
Cc1ccc(N2CCN(S(=O)(=O)c3ccc4c(c3)NC(=O)C(C)C(=O)N4)CC2C)cc1 (stereo unspecified)	none
O=c1oc2ccccc2nc1/C=C(\O)c1ccccc1	none
Nc1cc2ccncc2c2ccccc12	TRPC6 inhibitor -11 | HEK293 MPD ctr-2 -380% | HEK293 MPD ctr 2-2 78% | TRPC4 ctr mod -72% | TRPC4 ctr inh 2 86% | TRPC6 block conf 74% | TRPC6 act conf inactive
O=c1cc(-c2ccccc2Cl)oc2c(NS(=O)(=O)c3ccccc3OC(F)(F)F)ccc(O)c12	none
COC(=O)c1c(NC(C)=O)sc2c1CCN(Cc1ccccc1)C2	TRPC6 inhibitor -5.55 | HEK293 MPD ctr-2 -196.5% | HEK293 MPD ctr 2-2 inactive | TRPC4 ctr mod -34.0% | TRPC4 ctr inh 2 37.0% | TRPC6 block conf inactive | TRPC6 act conf inactive
COc1cc(OC)cc(C(=O)NCCc2cnc[nH]2)c1	none
CCN1CCN(S(=O)(=O)c2ccc(C(=O)Nc3sc4c(c3C(N)=O)CCN(CC)C4)cc2)CC1	TRPC6 inhibitor -10 | HEK293 MPD ctr-2 -144.0% | HEK293 MPD ctr 2-2 inactive | TRPC4 ctr mod -27.0% | TRPC4 ctr inh 2 37.0% | TRPC6 block conf 57.5% | TRPC6 act conf inactive
Cc1sc2nc(CN3CCCC3)nc(NCc3ccncc3)c2c1C	none
Cn1c(O)c(/C=N/NC(=O)c2cc3ccccc3cc2O)c2ccccc21	TRPC4 act 105, TRPC6 activator 44, TRPC4 PAM 33 | HEK293 MPD ctr-2 active | HEK293 MPD ctr 2-2 inactive | TRPC4 ctr mod 298% | TRPC4 ctr inh 2 inactive | TRPC6 block conf inactive | TRPC6 act conf 256%
CCOc1ccccc1C(C(=O)NC1CCCC1)N(Cc1ccco1)C(=O)CNC(=O)c1ccco1 (stereo unspecified)	TRPC6 activator 13.7 | HEK293 MPD ctr-2 350.0% | HEK293 MPD ctr 2-2 90.5% | TRPC4 ctr mod 78.0% | TRPC4 ctr inh 2 inactive | TRPC6 act conf 149.5%
COC(=O)c1ccc2nc(C)cc(Nc3ccc(N(C)C)cc3)c2c1	none
Cc1ccc(-n2cc(CNCCN3CCOC3=O)c(-c3cccc(C)c3)n2)cc1	TRPC6 inhibitor -5.82 | HEK293 MPD ctr-2 inactive | HEK293 MPD ctr 2-2 inactive | TRPC4 ctr mod 10.0% | TRPC4 ctr inh 2 58.0% | TRPC6 block conf inactive | TRPC6 act conf inactive
CCOC(=O)c1[nH]n(-c2ccc(Cl)cc2)c(=O)c1C	TRPC6 inhibitor -7.8 | TRPC4 spec 2 inactive | TRPC4 spec inactive | HEK293 MPD ctr 2-1 inactive | HEK293 MPD ctr-1 inactive | TRPC6 block conf inactive | TRPC6 act conf inactive
Cc1ccc(NC(C#N)c2ccccc2OCc2ccccc2)cc1 (stereo unspecified)	none
